From ChEMBL document CHEMBL1177654, “[d4U]-spacer-[HI-236] double-drug inhibitors of HIV-1 reverse-transcriptase” (Bioorg Med Chem, 2010)

Legend:
[1] = test system: MT2; test: Cytotoxicity against human MT2 cells after 5 days by MTT assay; assay type: cell-based; conditions: mt2, 120 h
In short: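 Mock-infected MT-2 cells (1 × 10^5 cells/mL) grown 5 days in RPMI 1640 with 10% dFBS and kanamycin at varying compound concentrations, in triplicate. Viability read by MTT (5 h), then acidified isopropanol lysis and absorbance at 595 nm. Triplicate averages plotted against concentration; CC50 is the concentration reducing viable cells by 50%.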

[2] = target: Human immunodeficiency virus type 1 reverse transcriptase (Human immunodeficiency virus 1, UniProt Q72547); test: Inhibition of HIV1 reverse transcriptase-mediated thymidine incorporation into D23/D36 primer-template preincubated for 15 mins by polyacrylamide gel-electrophoresis
In short: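 RT at 6 nM active sites (from pre-steady-state active-site titration) pre-incubated ≥15 min with 1 μM 5′-radiolabelled D23/D36 primer/template, then ≥15 min on ice with inhibitor (DMSO held constant, <2%; DMSO-only control). Reaction started with 5 μM dTTP plus 10 mM MgCl2 (final concentrations), 15 min at 37 °C, quenched with 0.3 M EDTA. Products resolved on 20% denaturing PAGE. IC50 taken from a hyperbolic fit of product versus inhibitor concentration.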

[3] = test system: Human immunodeficiency virus 1; test: Antiviral activity against HIV1 3B infected in human MT-2 cells assessed as inhibition of viral-mediated cell death after 5 days by MTT assay; assay type: functional, organism-based; conditions: Human immunodeficiency virus 1, 3B, MT2, 120 h
In short: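 MT-2 cells at 1 × 10^5 cells/mL infected with wild-type HIV-IIIB at MOI 0.1, cultured 5 days in RPMI 1640 with 10% dFBS and kanamycin across varying compound concentrations in triplicate. MTT added for 5 h, cells lysed with acidified isopropanol, absorbance read at 595 nm. Triplicate averages plotted as dose-response curves; EC50 is the concentration inhibiting viral-mediated cell death by 50%.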

Structure (SMILES)	CC50 [1] [µM]	IC50 [2] [nM]	EC50 [3] [nM]
COc1ccc(OCCOCC#Cc2cn([C@H]3C=C[C@@H](CO)O3)c(=O)[nH]c2=O)c(CCNC(=S)Nc2ccc(Br)cn2)c1	38	575	1300
COc1ccc(OCCOCCOCC#Cc2cn([C@H]3C=C[C@@H](CO)O3)c(=O)[nH]c2=O)c(CCNC(=S)Nc2ccc(Br)cn2)c1	43	850	1900
COc1ccc(OCCOCCOCCOCCOCC#Cc2cn([C@H]3C=C[C@@H](CO)O3)c(=O)[nH]c2=O)c(CCNC(=S)Nc2ccc(Br)cn2)c1	18	1400	3100
COC(=O)[C@H](C)NP(=O)(OC[C@@H]1C=C[C@H](n2cc(C#CCOCCOCCOCCOCCOc3ccc(OC)cc3CCNC(=S)Nc3ccc(Br)cn3)c(=O)[nH]c2=O)O1)Oc1ccc(C)cc1 (stereo not given in full)	11	2300	2900
COc1ccc(OCCC#Cc2cn([C@H]3C=C[C@@H](CO)O3)c(=O)[nH]c2=O)c(CCNC(=S)Nc2ccc(Br)cn2)c1	17	61	250
COc1ccc(OC)c(CCNC(=S)Nc2ccc(Br)cn2)c1	> 1	38	
Cc1cn([C@H]2C=C[C@@H](CO)O2)c(=O)[nH]c1=O [STAVUDINE]	> 100	9600	2300
